Laboratory results: ChEMBL document CHEMBL3272132, “Centrally acting emetics. 10. Rigid dopamine congeners derived from octahydrobenzo[f]quinoline” (J Med Chem, 1976)
Calls of active or inactive are those of the source. The calls are words filed in the database; no cut-off is given here.

Key:
Mus musculus = assay: Hypothermic activity in mouse assessed as decrease in rectal temperature at 10 mg/kg, sc measured every 15 mins; format: functional; conditions: route subcutaneous
Felis catus [1] = assay: Effect on 2 Hz stimulation of right cardioaccelerator nerve-induced positive chronotropic response in iv dosed cat assessed as concentration required for 50% potentiation of change in heart rate; format: functional
Canis familiaris [2] = assay: In vivo agonist activity at dopamine receptor in mongrel dog assessed as induction of emesis up to 5 mg/kg, sc after 1 hr; format: functional, organism-based; set-up: dose 5 mg/kg; conditions: Canis lupus familiaris
Summary of the method: (§1)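 Mongrel dogs, five per dose, with doses spaced at 0.3 log intervals and given sc. Emetic episodes were counted for 1 h after dosing. Apomorphine hydrochloride served as reference standard.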

Canis familiaris [3] = assay: Toxicity in sc dosed mongrel dog assessed as behavioral changes; format: organism-based, Canis lupus familiaris; conditions: in vivo
[4] = In vivo antagonist activity at dopamine receptor in pigeon assessed as inhibition of apomorphine-induced pecking behavior administered intramuscularly for 15 mins prior to apomorphine-challenge measured after 1 hr relative to control; format: functional, Columbidae
Summary of the method: (§2)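 Pigeons were pretreated im with compound 15 min before im apomorphine hydrochloride (1.6 μmol/kg), and pecking frequency was quantified. Five pigeons per dose, three antagonist doses spaced at 0.3 log intervals.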

Canis familiaris [5] = assay: In vivo antagonist activity at dopamine receptor in sc dosed mongrel dog assessed as inhibition of apomorphine-induced emesis pretreated for 15 mins followed by apomorphine-challenge measured after 1 hr; format: functional; conditions: Canis lupus familiaris
Summary of the method: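 Dogs were given compound sc 15 min before sc apomorphine hydrochloride (100 μg/kg). Emesis frequency over 1 h was compared with the apomorphine control value in the same dogs.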

[6] = In vivo antagonist activity at dopamine receptor in pigeon assessed as inhibition of apomorphine-induced pecking behavior administered intramuscularly for 15 mins prior to apomorphine-challenge measured after 1 hr; format: functional; conditions: Columbidae, im; summary of the method: as §2
Canis familiaris [7] = assay: In vivo agonist activity at dopamine receptor in sc dosed mongrel dog assessed as induction of emesis after 1 hr relative to apomorphine; format: functional, Canis lupus familiaris; summary of the method: as §1
Felis catus [8] = assay: Effect on 2 Hz stimulation of right cardioaccelerator nerve-induced positive chronotropic response in iv dosed cat assessed as concentration required for 50% inhibition of change in heart rate; format: functional
Felis catus [9] = species on record: Felis catus; assay: Effect on 2 Hz transmural stimulation of right atrium-induced positive chronotropic response in cat assessed as inhibition of change in heart rate; format: functional, Cardiac atrium
Summary of the method: (§3)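 Isolated cat right atria in Feigan's solution under transmural field stimulation: 2 Hz, 5 ms pulses, maximal voltage, 10 s trains every 5 min, activating adrenergic terminals. After control heart-rate increases were established, compound was added to the bath and its effect was read 5 min later. Estimated ID50 or 50%-potentiation concentration in μM.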

Felis catus [10] = assay: Effect on 2 Hz stimulation of right cardioaccelerator nerve-induced positive chronotropic response in iv dosed cat assessed as inhibition of change in heart rate in presence of haloperidol; format: functional, organism-based
Summary of the method: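 Cat right cardioaccelerator nerve preparation with 2 Hz stimulation and heart-rate response recorded. Haloperidol (100 μg/kg) was given iv before the iv test compound, then inhibition of the nerve-evoked heart-rate increase was assessed.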

Felis catus [11] = assay: Effect on 2 Hz stimulation of right cardioaccelerator nerve-induced positive chronotropic response in cat assessed as potentiation of change in heart rate up to 3.5 umol/kg, iv; format: functional, organism-based
Felis catus [12] = species on record: Felis catus; assay: Effect on 2 Hz transmural stimulation of right atrium-induced positive chronotropic response in cat assessed as concentration required for 50% potentiation of change in heart rate; format: functional, Cardiac atrium; summary of the method: as §3
Felis catus [13] = assay: Effect on 2 Hz stimulation of right cardioaccelerator nerve-induced positive chronotropic response in cat assessed as potentiation of change in heart rate up to 3.3 umol/kg, iv; format: functional, organism-based
Columbidae = assay: In vivo agonist activity at dopamine receptor in pigeon assessed as induction of pecking behavior administered intramuscularly after 1 hr; format: functional, organism-based
Summary of the method: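 Pigeons were given compound intramuscularly, and pecking frequency was recorded for 1 h afterwards. Apomorphine hydrochloride served as reference standard.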

| SMILES | T (Mus musculus) [°C] | Activity (Felis catus [1]) | Activity (Canis familiaris [2]) | Activity (Canis familiaris [3]) | fold change (FC) [4] | ED50 (Canis familiaris [5]) [µmol/kg] | ED50 [6] [µmol/kg] | fold change (FC) (Canis familiaris [7]) | Activity (Felis catus [8]) [µmol/kg] | ID50 (Felis catus [9]) | inhibition (Felis catus [10]) | Activity (Felis catus [11]) | Activity (Felis catus [12]) [µM] | Activity (Felis catus [13]) | Activity (Columbidae) |
| --- | --- | --- | --- | --- | --- | --- | --- | --- | --- | --- | --- | --- | --- | --- | --- |
| Br.CN1CCC[C@@H]2c3cccc(O)c3CC[C@@H]21 (relative stereo) | 0 | >3.3 µmol/kg | inactive | Non-toxic | 0.44 | 6 | 3.8 |  |  |  |  |  |  |  |  |
| Br.CN1CCC[C@@H]2c3ccc(O)c(O)c3CC[C@@H]21 (relative stereo) | 1.6 |  |  |  | 0.2 |  | 8.3 | 0.02 | 0.59 | 4.7 ×10⁻² microM | inactive |  |  |  |  |
| CN1CCC[C@H]2c3ccccc3CC[C@@H]21 (relative stereo) | 2.6 | <=3.5 umol/Kg | inactive | Non-toxic | 0.74 | 4.1 | 2.2 |  |  |  |  | inactive | 7.8 |  |  |
| COc1ccc2c(c1OC)CC[C@H]1[C@H]2CCCN1C (relative stereo) |  |  | inactive | Non-toxic | 0.11 |  | 15.1 |  |  |  |  |  |  |  |  |
| Br.CN1CCC[C@@H]2c3ccc(O)cc3CC[C@@H]21 | 2.3 | <=3.3 umol/Kg | inactive | Non-toxic | 0.1 | 10 | 16.5 |  |  |  |  |  | 3.9 | inactive |  |
| Br.CN1CCC[C@H]2c3cccc(O)c3CC[C@@H]21 (relative stereo) | 1.4 |  |  | Non-toxic | 0.76 |  | 2.2 | 0.03 | >2.1 | 1 ×10⁻¹ microM | inactive |  |  |  |  |
| Br.CN1CCC[C@H]2c3ccc(O)c(O)c3CC[C@@H]21 (relative stereo) | 4.4 |  |  |  |  |  |  | 6.1 | 0.0052 | 3.2 ×10⁻³ microM | inactive |  |  |  |  |
| CN1CCC[C@@H]2c3ccccc3CC[C@@H]21 (relative stereo) | 1.6 | <=3.5 umol/Kg | inactive | Non-toxic | 0.61 | 8.8 | 2.7 |  |  |  |  | inactive | 1.6 |  |  |
| COc1ccc2c(c1OC)CC[C@H]1[C@@H]2CCCN1C (relative stereo) |  |  | inactive | Non-toxic | 1 |  | 1.7 |  |  |  |  |  |  |  |  |
| CN1CCc2cccc3c2[C@H]1Cc1ccc(O)c(O)c1-3.CN1CCc2cccc3c2[C@H]1Cc1ccc(O)c(O)c1-3.Cl.Cl.O [APOMORPHINE HYDROCHLORIDE] | 3.6 |  |  | Non-toxic |  |  |  |  |  |  |  |  |  |  | Active |
| Br.CN1CCC[C@H]2c3ccc(O)cc3CC[C@@H]21 (relative stereo) | 2.4 | <=3.3 umol/Kg | inactive | Non-toxic | 0.18 | 4.3 | 9 |  |  |  |  |  | 12.7 | inactive |  |
